In ChEMBL document CHEMBL1156919, “Synthesis and induction of apoptosis signaling pathway of ent-kaurane derivatives” (Bioorg Med Chem, 2010):
Activity calls are given as the source filed them. The calls are words filed in the database; no cut-off is given here.

How the values were obtained:
RAW264.7 [1] = assay: Cytotoxicity against mouse RAW264.7 cells assessed as reduction in cell viability after 24 hrs by MTT assay; assay type: functional, cell-based; conditions: RAW264.7, 24 h
How it was run: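 RAW 264.7 mouse macrophage line kept in RPMI 1640 with 10% FBS, L-glutamine and antibiotics. Treated with 1–100 μM for 24 h, then MTT at 37 °C for 4 h. Formazan taken up in DMSO and read at 540 nm. Triplicate, at least three independent experiments. IC50 is the concentration giving 50% loss of viability relative to untreated cells.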

HeLa = assay: Cytotoxicity against human HeLa cells assessed as reduction in cell viability after 24 hrs by MTT assay; assay type: functional, cell-based
How it was run: (§1)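 Cancer cells kept in DMEM with 10% FBS, L-glutamine and antibiotics. Exposed to 1–100 μM for 24 h, then MTT at 37 °C for 4 h. Formazan dissolved in DMSO and read at 540 nm. Triplicate wells, at least three independent experiments. Viability reduction expressed against untreated cultures. IC50 is the concentration giving 50% loss of viability.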

HepG2 = assay: Cytotoxicity against human HepG2 cells assessed as reduction in cell viability after 24 hrs by MTT assay; assay type: functional, cell-based; conditions: HepG2, 24 h; how it was run: as §1
HT-29 = assay: Cytotoxicity against human HT-29 cells assessed as reduction in cell viability after 24 hrs by MTT assay; assay type: functional, cell-based; conditions: HT-29, 24 h; how it was run: as §1
[2] = Toxicity in thioglycolate-induced mouse peritoneal macrophages assessed as reduction in cell viability after 24 hrs by MTT assay; assay type: cell-based; conditions: peritoneal macrophage cell
How it was run: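 Primary peritoneal macrophages from thioglycolate-injected mice exposed to a range of concentrations for 24 h. Viability read by MTT at 37 °C for 4 h, formazan dissolved in DMSO, absorbance at 540 nm. Three independent experiments in duplicate, means ± SD.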

[3] = Toxicity in thioglycolate-induced mouse peritoneal macrophages assessed as induction of apoptosis after 24 hrs by flow cytometry; assay type: cell-based; conditions: peritoneal macrophage cell
How it was run: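 Peritoneal macrophages collected from thioglycolate-injected mice and treated across a concentration range for 24 h. Stained with PI and analysed by flow cytometry for apoptotic percentage. Means ± SD of three independent experiments done in duplicate.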

RAW264.7 [4] = assay: Induction of apoptosis in mouse RAW264.7 cells at 1 to 25 uM after 24 hrs by flow cytometry; assay type: functional, cell-based
How it was run: (§2)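 RAW 264.7 cells exposed to 1–25 μM for 24 h. Stained with 0.005% (w/v) propidium iodide and analysed at once by flow cytometry. Apoptotic and necrotic fractions taken from a forward scatter versus PI fluorescence dot plot. Means ± SD of three independent experiments in triplicate.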

RAW264.7 [5] = assay: Induction of apoptosis in mouse RAW264.7 cells at 1 uM after 24 hrs by flow cytometry; assay type: functional; how it was run: as §2
RAW264.7 [6] = assay: Induction of apoptosis in mouse RAW264.7 cells assessed as caspase 8 activation at 5 uM after 24 hrs by fluorimetry; assay type: functional, cell-based
How it was run: (§3)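 RAW cells treated with 5 μM for 24 h, with or without 40 μM z-VAD. Caspase activity read fluorimetrically in cytosolic extracts. Substrates: Ac-DEVD-AMC for caspase-3, Ac-IETD-AFC for caspase-8, Ac-LEHD-AFC for caspase-9. Means ± SD of three independent experiments run in triplicate.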

RAW264.7 [7] = assay: Induction of apoptosis in mouse RAW264.7 cells assessed as caspase 9 activation at 5 uM after 24 hrs by fluorimetry; assay type: functional, cell-based; how it was run: as §3
RAW264.7 [8] = assay: Induction of apoptosis in mouse RAW264.7 cells assessed as caspase 3 activation at 5 uM after 24 hrs by fluorimetry; assay type: functional, cell-based; how it was run: as §3
RAW264.7 [9] = assay: Induction of apoptosis in mouse RAW264.7 cells assessed as caspase 8 activation at 5 uM in presence of 40 uM caspase inhibitor z-VAD after 24 hrs by fluorimetric assay; assay type: functional, cell-based; how it was run: as §3
RAW264.7 [10] = assay: Induction of apoptosis in mouse RAW264.7 cells assessed as caspase 9 activation at 5 uM in presence of 40 uM caspase inhibitor z-VAD after 24 hrs by fluorimetric assay; assay type: functional, cell-based; how it was run: as §3
RAW264.7 [11] = assay: Induction of apoptosis in mouse RAW264.7 cells assessed as caspase 3 activation at 5 uM in presence of 40 uM caspase inhibitor z-VAD after 24 hrs by fluorimetric assay; assay type: functional, cell-based; how it was run: as §3
RAW264.7 [12] = assay: Induction of apoptosis in mouse RAW264.7 cells at 5 uM in presence of 40 uM caspase inhibitor z-VAD after 24 hrs by flow cytometry; assay type: functional, cell-based
How it was run: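 RAW 264.7 cells given 5 μM for 24 h, with or without 40 μM z-VAD. Stained with 0.005% (w/v) PI and analysed by flow cytometry. Apoptotic percentage taken from a forward scatter versus PI fluorescence dot plot. Three independent experiments in triplicate, means ± SD.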

RAW264.7 [13] = assay: Increase in p53 protein expression in mouse RAW264.7 cells at 5 uM by Western blot; assay type: functional, cell-based
How it was run: (§4)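 RAW 264.7 cells incubated with 5 μM and sampled at several time points. Cytosolic extracts run on SDS–PAGE (10–15% gels) and blotted to PVDF. Probed for p53, Bax, Bcl-2, Bcl-xl, XIAP, IAP-1 and IAP-2, then HRP secondary and chemiluminescence. β-actin served as loading control. Protein measured by Bio-Rad assay.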

RAW264.7 [14] = assay: Increase in Bax protein expression in mouse RAW264.7 cells at 5 uM by Western blot; assay type: functional, cell-based; how it was run: as §4
RAW264.7 [15] = assay: Decrease in Bcl-2 protein expression in mouse RAW264.7 cells at 5 uM by Western blot; assay type: functional, cell-based; how it was run: as §4
RAW264.7 [16] = assay: Decrease in Bcl-xl protein expression in mouse RAW264.7 cells at 5 uM by Western blot; assay type: functional, cell-based; how it was run: as §4
RAW264.7 [17] = assay: Decrease in IAP protein expression in mouse RAW264.7 cells at 5 uM by Western blot; assay type: functional, cell-based; how it was run: as §4

Structure (SMILES): C=C1C(=O)[C@@]23CC[C@H]4[C@@](C)(CCC[C@@]4(C)C(=O)OC)[C@@H]2CC[C@@H]1C3
- IC50 (RAW264.7 [1]): 1 µM
- IC50 (HeLa): 50 µM
- IC50 (HepG2): 75 µM
- IC50 (HT-29): 30 µM
- Activity [2]: Non-toxic
- Activity [3]: Non-toxic
- Activity (RAW264.7 [4]): Active
- Activity (RAW264.7 [5]): 50%
- Activity (RAW264.7 [6]): Active
- Activity (RAW264.7 [7]): Active
- Activity (RAW264.7 [8]): Active
- Activity (RAW264.7 [9]): inactive
- Activity (RAW264.7 [10]): inactive
- Activity (RAW264.7 [11]): inactive
- Activity (RAW264.7 [12]): inactive
- Activity (RAW264.7 [13]): Active
- Activity (RAW264.7 [14]): Active
- Activity (RAW264.7 [15]): Active
- Activity (RAW264.7 [16]): Active
- Activity (RAW264.7 [17]): Active
